Results: ChEMBL document CHEMBL4376814, “Novel cyclin-dependent kinase 9 (CDK9) inhibitor with suppression of cancer stemness activity against non-small-cell lung cancer” (Eur J Med Chem, 2019)
Active and inactive are the calls of the source. The rule behind the calls is not given here.

Tests used:
[1] = biological target: MAP/microtubule affinity-regulating kinase 3 (Homo sapiens) (UniProt P27448); assay: Inhibition of recombinant full-length human MARK3 at 1 uM using KKKVSRSGLYRSPSMPENLNRPR as substrate measured after 40 mins in presence of [gamma33P]ATP by scintillation counting method relative to control
[2] = biological target: ALK tyrosine kinase receptor (Homo sapiens) (UniProt Q9UM73); assay: Inhibition of recombinant human ALK (1058 to end residues) at 1 uM using KKKSPGEYVNIEF as substrate measured after 40 mins in presence of [gamma33P]ATP by scintillation counting method relative to control
[3] = biological target: Mitogen-activated protein kinase kinase kinase 20 (Homo sapiens) (UniProt Q9NYL2); assay: Inhibition of recombinant full-length human ZAK at 1 uM using MBP as substrate measured after 40 mins in presence of [gamma33P]ATP by scintillation counting method relative to control
[4] = system: NCI-H1299; assay: Induction of apoptosis in human H1299 cells assessed as activation of caspase 3 at 0.25 to 1 uM after 24 hrs by Western blot analysis; type: functional, cell-based
Method in brief: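 A549 or H1299 cells exposed to the indicated concentrations for 24 h. Protein extracts then immunoblotted for apoptosis-pathway proteins (Bcl2, Bim, cleaved caspase 3).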

[5] = biological target: Mitogen-activated protein kinase 10 (Homo sapiens) (UniProt P53779); assay: Inhibition of recombinant full-length human JNK3 at 1 uM using peptide as substrate measured after 40 mins in presence of [gamma33P]ATP by scintillation counting method relative to control
[6] = biological target: Cyclin-dependent kinase 9 (Homo sapiens) (UniProt P50750); conditions: 0.25 uM
[7] = system: A549; assay: Downregulation of NANOG in human A549 cells at 0.25 to 1 uM by Western blot analysis; type: functional, cell-based
[8] = system: NCI-H1299; assay: Induction of apoptosis in human H1299 cells assessed as late apoptotic cells at 1 uM after 48 hrs by AnnexinV-FITC/PI staining-based flow cytometric analysis (reference value: 1.77%); type: functional
[9] = biological target: Serine/threonine-protein kinase 32B (Homo sapiens) (UniProt Q9NY57); assay: Inhibition of recombinant full-length human STK32B at 1 uM using casein as substrate measured after 120 mins in presence of [gamma33P]ATP by scintillation counting method relative to control
[10] = organism: Homo sapiens; assay: Inhibition of recombinant human Mer H628Q/R794A mutant (557 to 882 residues) at 1 uM using GGMEDIYFEFMGGKKK as substrate measured after 40 mins in presence of [gamma33P]ATP by scintillation counting method relative to control
[11] = biological target: Serine/threonine-protein kinase Nek6 (Homo sapiens) (UniProt Q9HC98); assay: Inhibition of recombinant human NEK6 (2 to end residues) at 1 uM using FLAKSFGSPNRAY as substrate measured after 40 mins in presence of [gamma33P]ATP by scintillation counting method relative to control
[12] = system: NCI-H1299; assay: Antiproliferative activity against human H1299 cells assessed as inhibition of cell viability at 1 uM after 72 hrs by CCK-8 assay relative to control; type: functional; conditions: NCI-H1299, 72 h
Method in brief: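 Single-concentration viability screen using CCK-8. Cells were seeded at 3000/well and treated for 72 h. A450 read after 1-4 h with reagent. Percent inhibition calculated against untreated control and blank wells as (Ac−As)/(Ac−Ab)×100%.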

[13] = biological target: FKBP12A/mTOR (Homo sapiens) (UniProt P62942+P42345); assay: Inhibition of recombinant full-length human mTOR/FKBP12 at 1 uM measured after 40 mins in presence of [gamma33P]ATP by scintillation counting method relative to control; type: protein-complex assay
[14] = system: U-937; assay: Antiproliferative activity against human U937 cells assessed as inhibition of cell viability after 72 hrs by CCK-8 assay; type: functional, cell-based; conditions: U-937, 72 h
Method in brief: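 Cells kept at 37 °C, 5% CO2 in DMEM or RPMI-1640 with 10% FBS and 1% penicillin/streptomycin, then seeded at 3000 cells/well (adherent) or 10,000 cells/well (suspension). Exposed to a range of concentrations for 72 h. CCK-8 added for 1-4 h before reading A450. […] Three independent experiments.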

[15] = biological target: CDK12/Cyclin K (Homo sapiens) (UniProt O75909+Q9NYV4); assay: Inhibition of human full length recombinant CDK12/cyclinK at 1 uM using RSRSRSRSRSRSRSR as substrate incubated for 120 mins in presence of [gamma-33P]ATP at by radiometric assay relative to control; type: protein-complex assay
[16] = Intrinsic clearance in CD-1 mouse liver microsomes at 2 uM in presence of NADPH measured up to 1 hr by HPLC analysis; type: ADME, Microsome
[17] = biological target: G protein-coupled receptor kinase 3 (Homo sapiens) (UniProt P35626); assay: Inhibition of recombinant full-length human GRK3 at 1 uM using casein as substrate measured after 40 mins in presence of [gamma33P]ATP by scintillation counting method relative to control
[18] = biological target: Serine/threonine-protein kinase PRP4 homolog (Homo sapiens) (UniProt Q13523); assay: Inhibition of human PRP4 (663 to end residues) at 1 uM using casein as substrate measured after 120 mins in presence of [gamma33P]ATP by scintillation counting method relative to control
Method in brief: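 Single-point inhibition at 1 µM was measured in the Eurofins KinaseProfiler panel. Values are the mean of two independent experiments.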

[19] = biological target: Cyclin-dependent kinase-like 2 (Homo sapiens) (UniProt Q92772); assay: Inhibition of human CDKL2 at 1 uM at 1 uM by radiometric method relative to control
Method in brief: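 Percent inhibition of kinase activity at a single compound concentration, measured by the outsourced Eurofins KinaseProfiler panel. Values are the mean of two independent experiments.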

[20] = system: A549; assay: Induction of apoptosis in human A549 cells assessed as late apoptotic cells at 1 uM after 48 hrs by AnnexinV-FITC/PI staining-based flow cytometric analysis (reference value: 7.66%); type: functional
[21] = system: Homeodomain-interacting protein kinase 2 (Homo sapiens), Q9H2X6 [UNDEFINED MUTATION]; assay: Inhibition of recombinant human HIPK2 I471N mutant (165 to 564 residues) at 1 uM using myelin basic protein as substrate measured after 40 mins in presence of [gamma33P]ATP by scintillation counting method relative to control
[22] = biological target: LIM domain kinase 2 (Homo sapiens) (UniProt P53671); assay: Inhibition of recombinant human LIMK2 at 1 uM by radiometric method relative to control
[23] = biological target: Protein kinase C epsilon type (Homo sapiens) (UniProt Q02156); assay: Inhibition of recombinant human PKCepsilon (2 to end residues) at 1 uM using ERMRPRKRQGSVRRRV as substrate measured after 40 mins in presence of [gamma33P]ATP by scintillation counting method relative to control
[24] = biological target: Epidermal growth factor receptor (Homo sapiens) (UniProt P00533); assay: Inhibition of recombinant human EGFR (696 to end residues) at 1 uM using poly (Glu,Tyr) 4:1 as substrate incubated for 40 mins in presence of [gamma-33P]ATP at Km concentration by radiometric assay relative to control
Chain of Epidermal growth factor receptor (Homo sapiens) (P00533 whole entry): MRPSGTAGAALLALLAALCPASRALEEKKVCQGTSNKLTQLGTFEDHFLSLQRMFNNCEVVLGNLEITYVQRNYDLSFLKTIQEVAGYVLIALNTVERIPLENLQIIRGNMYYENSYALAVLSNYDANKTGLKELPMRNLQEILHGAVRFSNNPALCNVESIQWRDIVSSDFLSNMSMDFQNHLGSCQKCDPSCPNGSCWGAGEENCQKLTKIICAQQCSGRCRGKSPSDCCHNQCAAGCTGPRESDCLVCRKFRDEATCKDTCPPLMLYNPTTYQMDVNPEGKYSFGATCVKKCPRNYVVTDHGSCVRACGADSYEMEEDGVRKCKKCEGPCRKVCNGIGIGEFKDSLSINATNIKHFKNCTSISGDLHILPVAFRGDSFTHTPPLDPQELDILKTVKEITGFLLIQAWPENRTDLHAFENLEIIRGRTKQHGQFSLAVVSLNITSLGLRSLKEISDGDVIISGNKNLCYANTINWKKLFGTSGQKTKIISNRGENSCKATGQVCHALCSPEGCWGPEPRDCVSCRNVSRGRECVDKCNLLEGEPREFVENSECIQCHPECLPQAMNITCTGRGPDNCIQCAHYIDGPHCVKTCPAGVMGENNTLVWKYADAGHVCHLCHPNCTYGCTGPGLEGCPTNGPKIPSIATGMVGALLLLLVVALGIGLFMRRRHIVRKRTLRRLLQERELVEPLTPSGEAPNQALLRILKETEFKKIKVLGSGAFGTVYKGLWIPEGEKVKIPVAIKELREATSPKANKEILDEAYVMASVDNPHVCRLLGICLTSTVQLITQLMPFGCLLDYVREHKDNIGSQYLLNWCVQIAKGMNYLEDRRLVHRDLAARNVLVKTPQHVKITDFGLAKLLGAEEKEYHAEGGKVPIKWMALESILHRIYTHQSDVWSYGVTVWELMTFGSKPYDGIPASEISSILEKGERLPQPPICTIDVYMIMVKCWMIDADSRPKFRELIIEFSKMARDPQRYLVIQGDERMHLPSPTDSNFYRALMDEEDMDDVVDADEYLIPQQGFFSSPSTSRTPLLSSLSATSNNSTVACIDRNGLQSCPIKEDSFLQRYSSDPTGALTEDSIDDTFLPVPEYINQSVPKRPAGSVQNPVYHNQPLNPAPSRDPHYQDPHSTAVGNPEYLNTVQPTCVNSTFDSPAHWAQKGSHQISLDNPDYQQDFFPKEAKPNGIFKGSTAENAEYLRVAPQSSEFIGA

Chain of Cyclin-dependent kinase-like 2 (Homo sapiens) (Q92772 whole entry): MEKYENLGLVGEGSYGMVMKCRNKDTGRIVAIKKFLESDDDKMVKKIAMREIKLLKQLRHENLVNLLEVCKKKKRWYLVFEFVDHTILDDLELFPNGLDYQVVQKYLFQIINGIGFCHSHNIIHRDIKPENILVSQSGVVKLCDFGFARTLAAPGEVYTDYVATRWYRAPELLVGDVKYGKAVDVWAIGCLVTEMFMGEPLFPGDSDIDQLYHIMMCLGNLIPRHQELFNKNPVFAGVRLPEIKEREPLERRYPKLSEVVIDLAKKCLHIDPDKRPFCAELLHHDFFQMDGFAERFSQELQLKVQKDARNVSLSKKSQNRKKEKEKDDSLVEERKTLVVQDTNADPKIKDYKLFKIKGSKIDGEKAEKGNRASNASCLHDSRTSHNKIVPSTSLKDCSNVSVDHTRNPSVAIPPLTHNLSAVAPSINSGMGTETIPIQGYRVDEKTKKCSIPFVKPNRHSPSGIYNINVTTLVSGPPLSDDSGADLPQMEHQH
Chain of Protein kinase C epsilon type (Homo sapiens) (Q02156 whole entry): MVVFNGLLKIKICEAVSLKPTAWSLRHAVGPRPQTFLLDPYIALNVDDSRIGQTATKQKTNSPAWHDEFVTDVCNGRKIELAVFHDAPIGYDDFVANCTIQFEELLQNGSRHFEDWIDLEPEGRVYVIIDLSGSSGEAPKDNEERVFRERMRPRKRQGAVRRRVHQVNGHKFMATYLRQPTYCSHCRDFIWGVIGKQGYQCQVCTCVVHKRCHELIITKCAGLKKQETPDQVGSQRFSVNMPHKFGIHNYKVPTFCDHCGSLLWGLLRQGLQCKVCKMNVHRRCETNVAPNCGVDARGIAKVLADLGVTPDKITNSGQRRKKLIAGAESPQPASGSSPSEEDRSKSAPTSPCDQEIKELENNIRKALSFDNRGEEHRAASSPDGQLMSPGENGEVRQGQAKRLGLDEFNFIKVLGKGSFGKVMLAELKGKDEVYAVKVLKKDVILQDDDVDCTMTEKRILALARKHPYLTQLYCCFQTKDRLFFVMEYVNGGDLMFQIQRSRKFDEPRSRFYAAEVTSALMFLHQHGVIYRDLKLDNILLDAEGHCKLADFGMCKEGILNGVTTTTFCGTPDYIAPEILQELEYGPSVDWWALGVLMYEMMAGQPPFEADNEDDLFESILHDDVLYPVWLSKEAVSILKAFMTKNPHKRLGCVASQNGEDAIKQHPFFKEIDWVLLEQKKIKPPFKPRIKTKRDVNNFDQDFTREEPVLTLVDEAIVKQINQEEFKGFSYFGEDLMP
Chain of Mitogen-activated protein kinase 10 (Homo sapiens) (P53779 whole entry): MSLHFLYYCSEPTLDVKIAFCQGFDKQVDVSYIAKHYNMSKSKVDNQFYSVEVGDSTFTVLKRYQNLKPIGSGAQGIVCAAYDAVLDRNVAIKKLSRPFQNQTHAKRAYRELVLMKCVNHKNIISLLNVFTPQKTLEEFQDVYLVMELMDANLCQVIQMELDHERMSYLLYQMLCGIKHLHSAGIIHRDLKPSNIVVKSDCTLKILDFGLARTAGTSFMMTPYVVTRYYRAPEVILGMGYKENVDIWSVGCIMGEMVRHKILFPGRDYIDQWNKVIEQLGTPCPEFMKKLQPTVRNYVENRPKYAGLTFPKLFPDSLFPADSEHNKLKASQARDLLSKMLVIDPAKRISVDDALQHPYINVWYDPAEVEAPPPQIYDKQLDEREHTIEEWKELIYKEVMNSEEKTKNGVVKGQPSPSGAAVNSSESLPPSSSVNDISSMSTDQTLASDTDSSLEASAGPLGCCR
Chain of MAP/microtubule affinity-regulating kinase 3 (Homo sapiens) (P27448 whole entry, looked up): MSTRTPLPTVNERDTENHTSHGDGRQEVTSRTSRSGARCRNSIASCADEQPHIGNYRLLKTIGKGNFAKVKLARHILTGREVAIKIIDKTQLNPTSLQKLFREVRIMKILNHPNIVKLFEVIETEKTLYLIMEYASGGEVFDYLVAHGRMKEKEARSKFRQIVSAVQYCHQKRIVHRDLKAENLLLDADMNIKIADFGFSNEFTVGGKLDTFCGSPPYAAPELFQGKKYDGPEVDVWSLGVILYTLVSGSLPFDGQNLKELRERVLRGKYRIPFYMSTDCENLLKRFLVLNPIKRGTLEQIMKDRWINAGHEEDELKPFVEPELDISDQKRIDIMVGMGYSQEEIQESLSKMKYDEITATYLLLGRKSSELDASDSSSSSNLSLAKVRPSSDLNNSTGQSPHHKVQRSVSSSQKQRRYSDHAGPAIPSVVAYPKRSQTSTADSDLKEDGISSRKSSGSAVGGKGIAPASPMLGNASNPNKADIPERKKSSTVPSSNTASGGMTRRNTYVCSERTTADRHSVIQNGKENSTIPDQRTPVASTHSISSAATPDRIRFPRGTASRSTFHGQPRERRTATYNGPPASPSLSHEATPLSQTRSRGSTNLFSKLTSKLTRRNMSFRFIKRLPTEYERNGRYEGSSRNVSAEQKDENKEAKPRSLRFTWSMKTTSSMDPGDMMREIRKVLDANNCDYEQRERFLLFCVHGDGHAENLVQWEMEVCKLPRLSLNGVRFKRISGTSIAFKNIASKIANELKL
Chain of Serine/threonine-protein kinase PRP4 homolog (Homo sapiens) (Q13523 whole entry): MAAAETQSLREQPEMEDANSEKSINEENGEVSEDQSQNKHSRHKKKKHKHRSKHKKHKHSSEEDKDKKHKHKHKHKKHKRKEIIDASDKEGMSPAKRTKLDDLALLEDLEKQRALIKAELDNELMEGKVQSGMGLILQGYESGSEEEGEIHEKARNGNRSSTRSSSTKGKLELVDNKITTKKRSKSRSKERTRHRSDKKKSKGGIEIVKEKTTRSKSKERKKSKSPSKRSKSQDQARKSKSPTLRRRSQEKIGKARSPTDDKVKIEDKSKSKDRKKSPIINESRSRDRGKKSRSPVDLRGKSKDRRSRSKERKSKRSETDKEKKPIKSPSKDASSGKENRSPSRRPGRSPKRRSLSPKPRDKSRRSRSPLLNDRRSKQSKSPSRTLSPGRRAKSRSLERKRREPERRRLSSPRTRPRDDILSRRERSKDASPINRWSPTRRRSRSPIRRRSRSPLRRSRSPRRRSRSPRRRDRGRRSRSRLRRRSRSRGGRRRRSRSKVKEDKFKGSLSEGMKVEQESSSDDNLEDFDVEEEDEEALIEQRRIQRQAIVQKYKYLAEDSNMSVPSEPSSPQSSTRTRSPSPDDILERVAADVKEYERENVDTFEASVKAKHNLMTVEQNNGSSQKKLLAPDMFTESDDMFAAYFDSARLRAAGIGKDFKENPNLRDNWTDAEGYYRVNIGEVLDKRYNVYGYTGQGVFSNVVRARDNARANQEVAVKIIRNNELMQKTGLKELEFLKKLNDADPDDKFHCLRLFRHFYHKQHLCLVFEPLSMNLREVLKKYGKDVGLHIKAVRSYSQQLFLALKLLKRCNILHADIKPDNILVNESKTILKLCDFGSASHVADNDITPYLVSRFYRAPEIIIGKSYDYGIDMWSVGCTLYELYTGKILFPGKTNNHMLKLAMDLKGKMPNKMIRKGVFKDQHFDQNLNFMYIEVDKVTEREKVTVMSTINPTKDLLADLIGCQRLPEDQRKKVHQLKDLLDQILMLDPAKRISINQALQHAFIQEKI
Chain of Serine/threonine-protein kinase 32B (Homo sapiens) (Q9NY57 whole entry, the tested form may be a part): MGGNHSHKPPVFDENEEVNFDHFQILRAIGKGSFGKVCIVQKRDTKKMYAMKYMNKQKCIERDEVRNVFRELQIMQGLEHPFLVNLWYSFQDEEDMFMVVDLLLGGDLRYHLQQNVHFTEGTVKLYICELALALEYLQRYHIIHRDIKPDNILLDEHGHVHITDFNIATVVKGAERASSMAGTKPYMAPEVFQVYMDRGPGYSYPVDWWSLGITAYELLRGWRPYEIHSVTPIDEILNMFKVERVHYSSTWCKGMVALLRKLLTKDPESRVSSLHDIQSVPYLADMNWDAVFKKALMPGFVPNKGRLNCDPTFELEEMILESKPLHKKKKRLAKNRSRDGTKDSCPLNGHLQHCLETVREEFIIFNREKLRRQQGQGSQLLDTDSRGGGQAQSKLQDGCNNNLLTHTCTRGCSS

CN(C)C(=O)c1cc2cnc(Nc3ccc(NC(=O)CCCCCCCN=C=S)cc3)nc2n1C1CCCC1
inhibition [1]: 43%
inhibition [2]: -3%
inhibition [3]: 86%
Activity [4]: Active
inhibition [5]: 85%
inhibition [6]: Active
Activity [7]: Active
Activity [8]: 4.51%
inhibition [9]: 49%
inhibition [10]: 77%
inhibition [11]: 4%
inhibition at 1 µM [12]: 87.4%
inhibition [13]: -6%
IC50 [14]: 1990 nM
inhibition [15]: 45%
CLH [16]: 100 µL/min/mg
inhibition [17]: 3%
inhibition [18]: 1%
inhibition [19]: 57%
Activity [20]: 16.4%
inhibition [21]: 7%
inhibition [22]: 13%
inhibition [23]: -3%
inhibition [24]: 21%
